Experimental data reported in ChEMBL document CHEMBL1126276, “Synthesis and antimalarial properties of 1-imino derivatives of 7-chloro-3-substituted-3,4-dihydro-1,9(2H,10H)-acridinediones and related structures” (J Med Chem, 1992).

What was measured:
Plasmodium berghei [1] = assay: (§1) Antimalarial activity in Plasmodium berghei infected mice (Mus musculus) after 20 mg/kg subcutaneous dose; assay type: functional
Method in brief: (§2)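 […] in mice infected with a normal drug-sensitive P. berghei strain. Compound dissolved or suspended in sesame or peanut oil, given as a single subcutaneous dose 72 h postinfection.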

Plasmodium berghei [2] = assay: Antimalarial activity in Plasmodium berghei infected mice (Mus musculus) after 160 mg/kg subcutaneous dose; assay type: functional; method in brief: as §2
Plasmodium berghei [3] = assay: Antimalarial activity in Plasmodium berghei infected mice (Mus musculus) after 320 mg/kg subcutaneous dose; assay type: functional; method in brief: as §2
Plasmodium berghei [4] = assay: Antimalarial activity in Plasmodium berghei infected mice (Mus musculus) after subcutaneous 640 mg/kg dose; assay type: functional
Method in brief: (§3)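 Normal drug-sensitive P. berghei strain in mice. Compound dissolved or suspended in sesame or peanut oil, given parenterally as a single subcutaneous dose 72 h postinfection.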

Plasmodium berghei [5] = assay: as §1; assay type: functional; method in brief: as §3; remark: listed apart in the source
Plasmodium berghei [6] = assay: (§4) Antimalarial activity in Plasmodium berghei infected mice (Mus musculus) after 80 mg/kg subcutaneous dose; assay type: functional; method in brief: as §3
Plasmodium berghei [7] = assay: (§5) Antimalarial activity in Plasmodium berghei infected mice (Mus musculus) after 40 mg/kg subcutaneous dose; assay type: functional; method in brief: as §2
Plasmodium berghei [8] = assay: as §5; assay type: functional; method in brief: as §3; remark: listed apart in the source
Plasmodium berghei [9] = assay: Antimalarial activity in Plasmodium berghei infected mice (Mus musculus) after subcutaneous 160 mg/kg dose; assay type: functional; method in brief: as §3
Plasmodium berghei [10] = assay: Antimalarial activity in Plasmodium berghei infected mice (Mus musculus) after subcutaneous 320 mg/kg dose; assay type: functional; method in brief: as §3
Plasmodium berghei [11] = assay: Antimalarial activity was measured against mice (Mus musculus) infected with Plasmodium berghei by subcutaneous administration of 640 mg/kg dose; assay type: organism-based; parameters: dose 640 mg/kg, route subcutaneous; conditions: in vivo, sc; method in brief: as §2
Plasmodium berghei [12] = assay: as §4; assay type: functional; method in brief: as §2; remark: listed apart in the source
Plasmodium berghei [13] = assay: Antimalarial activity Plasmodium berghei infected mice (Mus musculus) after 640 mg/kg subcutaneous dose; assay type: functional; method in brief: as §2

Structure (SMILES)	Delta mean survival time (Plasmodium berghei [1])	Delta mean survival time (Plasmodium berghei [2])	No. of cured mice (Plasmodium berghei [4])	No. of cured mice (Plasmodium berghei [5])	No. of cured mice (Plasmodium berghei [6])	Delta mean survival time (Plasmodium berghei [7])	No. of cured mice (Plasmodium berghei [8])	No. of cured mice (Plasmodium berghei [9])	No. of cured mice (Plasmodium berghei [10])	No. of toxic deaths (Plasmodium berghei [11])	Delta mean survival time (Plasmodium berghei [12])	also measured
CCN(CC)CCCCCCC/N=C1\CC(c2ccc(Cl)cc2Cl)Cc2nc3ccc(Cl)cc3c(O)c21 (centres undefined)	6.7	0.7	5	4	5	9.7	4	4	4	–	–	Delta mean survival time (Plasmodium berghei [3]): 3.7
O=C1CC(c2ccc(Cl)cc2Cl)Cc2c1c(=O)c1cc(Cl)ccc1n2O (centres undefined)	1.9	–	5	2	5	–	5	5	5	–	–	–
O=c1c2c(n(O)c3ccc(Cl)cc13)CC(c1cccc(C(F)(F)F)c1)C/C2=N\CCN1CCCC1 (centres undefined)	–	9.6	4	–	–	6.6	–	4	5	1	8	–
CC1C(=O)c2c(n(O)c3ccc(Cl)cc3c2=O)CC1c1ccc(Cl)cc1Cl (centres undefined)	10.7	–	5	2	5	–	5	5	5	–	–	–
COc1ccccc1C1CC(=O)c2c(n(O)c3ccc(Cl)cc3c2=O)C1 (centres undefined)	0.8	–	–	–	–	2.2	–	–	–	3	1.8	Delta mean survival time (Plasmodium berghei [3]): 2.2
CN(C)CCC/N=C1/c2c([nH]c3ccc(Cl)cc3c2=O)CC(c2ccc(Cl)c(Cl)c2)C1Cc1ccccc1 (centres undefined)	-0.1	6.1	–	–	–	0.5	–	–	–	5	0.7	Delta mean survival time (Plasmodium berghei [3]): 7.7
CN(C)CCC/N=C1\CC2(CCCCC2)Cc2nc3ccc(Cl)cc3c(O)c21	–	0	–	–	–	0.6	–	–	–	1	–	Delta mean survival time (Plasmodium berghei [13]): 0.4
CSc1ccc(C2C/C(=N\CCCN(C)C)c3c(nc4ccc(Cl)cc4c3O)C2)cc1 (centres undefined)	2.8	9.8	4	–	1	3.4	–	1	3	1	4	Delta mean survival time (Plasmodium berghei [3]): 12.8
CC1/C(=N\CCCN(C)C)c2c(nc3ccc(Cl)cc3c2O)CC1c1ccc(Cl)c(Cl)c1 (stereo in doubt)	–	–	4	–	–	–	–	–	–	1	–	Delta mean survival time (Plasmodium berghei [1]; 20 mg/kg): 7.8; Delta mean survival time (Plasmodium berghei [12]; 80 mg/kg): 10.7; Delta mean survival time (Plasmodium berghei [7]; 40 mg/kg): 21; No. of cured mice (Plasmodium berghei [8]; 40 mg/kg): 4
O=C1CC(c2ccc(C(F)(F)F)cc2)Cc2nc3ccc(Cl)cc3c(O)c21 (centres undefined)	8.9	–	5	1	4	9.9	2	5	5	–	9.4	–
N=C1CC(c2ccc(C(F)(F)F)cc2)Cc2nc3ccc(Cl)cc3c(O)c21 (centres undefined)	11.2	–	5	1	5	–	5	5	5	–	–	–
CCN(CC)CC(C)(C)C/N=C1\CC(c2ccc(Cl)cc2Cl)Cc2nc3ccc(Cl)cc3c(O)c21 (centres undefined)	12.7	–	5	3	5	13.7	4	5	5	–	–	–
CCCCCCC/N=C1\CC(c2ccc(C(F)(F)F)cc2)Cc2c1c(=O)c1cc(Cl)ccc1n2O (centres undefined)	–	–	4	–	5	4.3	–	5	3	1	–	Delta mean survival time (Plasmodium berghei [3]): 14.7
CC(C)CN(CC/N=C1\CC(c2ccc(Cl)c(Cl)c2)Cc2c1c(=O)c1cc(Cl)ccc1n2O)CC(C)C (centres undefined)	3.6	9.7	5	–	1	5.3	1	2	1	–	6.3	Delta mean survival time (Plasmodium berghei [3]): 13
O=c1c2c(n(O)c3ccc(Cl)cc13)CC(c1ccc(C(F)(F)F)cc1)C/C2=N\CCCN(CCO)CCO (centres undefined)	12	–	5	2	1	14.8	4	5	5	–	9.5	–
COc1cc(C2C/C(=N\CCCN3CCCCC3)c3c(n(O)c4ccc(Cl)cc4c3=O)C2)cc(OC)c1OC (centres undefined)	–	1.4	–	–	–	0.3	–	–	–	1	–	Delta mean survival time (Plasmodium berghei [13]): 4.5
O=c1c2c(n(O)c3ccc(Cl)cc13)CC(c1ccc(C(F)(F)F)cc1)C/C2=N\CCCN1CCCCC1 (centres undefined)	8.5	–	1	–	3	10	3	5	5	4	12	–
CCN(CC)CCCC(C)/N=C1\CC(c2ccc(Cl)cc2Cl)Cc2nc3ccc(Cl)cc3c(O)c21 (centres undefined)	10.2	–	5	3	5	13.7	4	5	5	–	–	–
O=C1CC(c2ccc(C(F)(F)F)cc2)Cc2c1c(=O)c1cc(Cl)ccc1n2Cc1ccccc1 (centres undefined)	–	0	–	–	–	0.2	–	–	–	1	–	Delta mean survival time (Plasmodium berghei [13]): 0.3
CN(C)CCC/N=C1\CC(c2ccc(C(F)(F)F)cc2)Cc2nc3ccc(I)cc3c(O)c21 (centres undefined)	–	7.3	1	–	–	3	–	2	–	1	–	Delta mean survival time (Plasmodium berghei [13]): 14
CCN(CC)CC/N=C1\CC(c2ccc(Cl)c(Cl)c2)Cc2c1c(=O)c1cc(Cl)ccc1n2O (centres undefined)	10.5	–	5	1	3	8.8	3	5	5	–	12.7	–
CCN(CC)CCCC/N=C1\CC(c2ccc(C(F)(F)F)cc2)Cc2nc3ccc(Cl)cc3c(O)c21 (centres undefined)	18.6	–	5	2	5	13.6	4	5	5	–	–	–
O=C1CC(c2ccc(C(F)(F)F)cc2)Cc2c1c(=O)c1cc(Cl)ccc1n2O (centres undefined) [FLOXACRINE]	8.9	–	3	4	5	–	5	5	5	–	–	Delta mean survival time (Plasmodium berghei [13]): 3.4
CCN(CC)CC(C)(C)C/N=C1\CC(c2ccc(Cl)c(Cl)c2)Cc2c1c(=O)c1cc(Cl)ccc1n2O (centres undefined)	4	14.6	5	–	2	9.6	1	4	4	–	10.3	Delta mean survival time (Plasmodium berghei [3]): 13.6
CC1/C(=N\CCCN(C)C)c2c(nc3ccc(Cl)cc3c2O)CC1c1ccc(C(F)(F)F)cc1 (stereo in doubt; trans)	–	–	1	–	–	–	–	–	4	–	–	Delta mean survival time (Plasmodium berghei [1]; 20 mg/kg): 11; Delta mean survival time (Plasmodium berghei [3]; 320 mg/kg): 3.7; No. of cured mice (Plasmodium berghei [5]; 20 mg/kg): 1; Delta mean survival time (Plasmodium berghei [13]; 640 mg/kg): 2.7; No. of cured mice (Plasmodium berghei [9]; 160 mg/kg): 5
OCCNCC/N=C1\CC(c2ccc(Cl)cc2Cl)Cc2nc3ccc(Cl)cc3c(O)c21 (centres undefined)	–	–	5	5	5	–	5	5	5	–	–	–
CC1C(=O)c2c(n(O)c3ccc(Cl)cc3c2=O)CC1c1ccc(Cl)c(Cl)c1 (centres undefined)	7.6	–	5	3	5	9.6	4	5	5	–	–	–
O=C1CC(c2ccc(Cl)cc2Cl)Cc2nc3ccc(Cl)cc3c(O)c21 (centres undefined)	10.3	17.8	5	2	4	18.1	3	4	5	–	15.8	–
